System: MS2 coat protein
Experiment: apparent Kd, MS2 coat protein; higher = weaker binding; RNA-MaP array; FMN 200 µM where present
Summary of the method: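 Stalled E. coli RNA polymerase transcribed the designs on Illumina sequencing-chip clusters. SNAP-549-labelled MS2 coat protein was titrated from 0.7 or 1.5 nM, doubling to 3 µM, without and then with constant ligand, in 100 mM Tris-HCl pH 7.5, 80 mM KCl, 4 mM MgCl2, BSA, DTT, yeast tRNA and Tween-20. Per-cluster binding curves were fitted to green signal normalised to red-channel RNA signal and control-cluster median Fmax. The apparent Kd is the median of the filtered fits.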

[1] = designed as: OFF switch for flavin mononucleotide, no ligand
[2] = ligand present: flavin mononucleotide, designed as: OFF switch for flavin mononucleotide
[3] = designed as: ON switch for flavin mononucleotide, no ligand
[4] = ligand present: flavin mononucleotide, designed as: ON switch for flavin mononucleotide

| Sequence | apparent Kd [1] [nM] | apparent Kd [2] [nM] | apparent Kd [3] [nM] | apparent Kd [4] [nM] |
| --- | --- | --- | --- | --- |
| AGUAGAUCAGGAUAUACGUAAAUGGUAAUUAUGUAACUUUUACAUGAGGAUCACCCAUGUAGAAGGGAUCUACA | 17.5 | 18.1 |  |  |
| CCUACCAUCACAGGAUAUGCUAUCCUUUGGGUAGCAGAAGGGUGAUAACAUGAGGAUCACCCAUGUGGUAGGCCCGGUGACGGG |  |  | 768 | 227 |
| CCAUUUCAGUAAGGAUAUAUAAACAUGACGAUACAUGAGGAUCACCCAUGUGUAGAAGGUACUAAUACAUAUAAUGCAAUGCUC | 20.4 | 17.2 |  |  |
| UCCUGACCGAGAGGUAGGAGUGGUAGAAGGCGACCGGUGCCAGAUGACAUGAGGAUCACCCAUGUCGAGGAUAUACCACAGAAU | 7.45 | 14.1 |  |  |
| ACUAGGCGAGGAUAUACAUGCUUAACGCAGGAAAAGCUGCGACAUGAGGAUCACCCAUGUAGAAGGCGCAAAUA | 15.7 | 115 |  |  |
| GGUCUGCGAGGAUAUACAUGAGGAUCACCCAUGUGCGAGAUACUAGUGAGGUCGAUUGGUAGAAGGCGCGGACA | 105 | 66.6 |  |  |
| CGCUACAGCCAGAAGGACAUGAGGAUCACCCAUGUAGGAUAUGGGAGACGCAGUCCAGUGUAGAGAAACUACGCUACUGUAGCG |  |  | 504 | 216 |
| GGAUAGGACAGAGGAUAUACGUGCUAGAGAUACUAGCAAAAUUUCCACACAUGAGGAUCACCCAUGUAGAAGGCUGUCCUAUCG |  | 7.57 |  |  |
| GUCCUUUCUGAGGAUAUUAUCUGGUUCGAUUGAUAAGAAGGCAGUACAUGAGGAUCACCCAUGUGGGUCGUCUG | 31.6 | 69.5 |  |  |
| GGGUUCAUGUAAGGAUAUGUAUUGUUAAUCGGAGCAGAAGGUACAUGAGGAUCACCCAUGUCAACCUAGAGCAAGGCUUCUUAG | 19.7 | 58 |  |  |
| UGUCGGAGCAGAGGAUAUUACAUGAGGAUCACCCAUGUAUGAACCGAUAGCUGGAAACAGCAAUGUAAGAAGGCUGCUCCGACA | 19 | 258 |  |  |
| GGUGUGUUAGGAUAUCGCGGCGGCGGCGUUUGUUGUUGUUGUGAGAAGGGACAUGAGGAUCACCCAUGUGCGCC | 24.4 | 27.2 |  |  |
| AGAUCACAUGAGGAUCACCCAUGUCAGGAUAUGAUACUAUGUACUUCGGUACAUAGUAUCAGAAGGGAUAUAAA | 70.7 | 239 |  |  |
| GAACUGAAGCAUAGCUUUAGUCGUACAUGAGGAUCACCCAUGUAGGAUAUGGUAGGCAUCGCUUACUAGAAGGAUAGAGUGAUC | 172 | 87.1 |  |  |
| AUAGAAAGAUUAAUAUGAUUACAUGAGGAUCACCCAUGUAUAAAGGAUAUCGACGUCAAUGACGUCGAGAAGGUUAUACAUAAU | 24.2 | 84 |  |  |
| UGGUACAUGGGAGGAUAUCAUGUAGAGACAUGAGGAUCACCCAUGUCGAUGGAGACAUCGGAGAUUGAGAAGGCCCAUGUACCU |  |  | 152 | 23.1 |
| CCCGCGAUGUCAGGAUAUAGUCGGAGGUGCAGACUAGAAGGGACAUGAGGAUCACCCAUGUGCGUGAAAAUUUGAAACCCAGGU | 46.5 | 164 |  |  |
| CGUGCUAUGUAGAAGGCAGAUCUGAUUCAGAUCUGAGGAUAUACAUGAGGAUCACCCAUGUUAUGCACCAGCACGAGAGUGCAU | 9.83 | 40.2 |  |  |
| CUAAAUCAUGUAGGAUAUGCAUGGCGAAGCUACGCAGAAGGACAUGAGGAUCACCCAUGUCAGUACGUCUGCGUACAGACGUUG | 14.3 | 19.1 |  |  |
| AUGCCCUGAGGAUAUCUCAUCCCGCACAUGAGGAUCACCCAUGUUCUCCUCCGGGCUCCGAGAGAAGGCAGGCCCA | 55.6 | 87.2 |  |  |
| AUUUCGUUAGCAGGAUAUGGACAGGCCUGUCCGUAUUGAGUCAGUAACAUGAGGAUCACCCAUGUCCAGAAGGGCUCGAAGUAG | 8.06 | 13.9 |  |  |
| CUAGCGGAUGUAGGAUAUCGGACUGUUUCAGUCUGAGAAGGACAUGAGGAUCACCCAUGUAUUGCUGCGUGAGUAGCACGCUAG | 19.1 | 30.2 |  |  |
| UGGUACAUGGGAGGAUAUCAUGUAGAUACAUGAGGAUCACCCAUGUCGAUGGAGACAUCGGAGAUUGAGAAGGCCCAUGUACCU |  |  | 778 | 32.9 |

— the EternaBench riboswitch data
